# In ChEMBL document CHEMBL1151761, “Radiohalogenated prostate-specific membrane antigen (PSMA)-based ureas as imaging agents for prostate cancer” (J Med Chem, 2008):
# How the values were obtained:
# Assay type in all cases: ADME, organism-based
# [1] = Ratio of drug level in PC3 PIP tumor to PC3 flu tumor of human PSMA expressing PC3 PIP and PSMA deficient human PC3 flu cells xenografted SCID mouse at 2 uCi, iv after 30 mins; details: in vivo, 0.5 h
# In short: (§1)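 Male SCID mice carried subcutaneous PSMA+ PC-3 PIP (left shoulder) and PC-3 flu (right shoulder) xenografts, 1-5 × 10^6 cells in HBSS, and were used at 3-5 mm tumor diameter. Tail-vein injection of 2 µCi radioligand; four mice per time point, killed by cervical dislocation. %ID/g from a standard dilution of the dose, decay-corrected, mean ± SD; PIP tumor:organ ratios.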
# [2] = Ratio of drug level in PC3 PIP tumor to PC3 flu tumor of human PSMA expressing PC3 PIP and PSMA deficient human PC3 flu cells xenografted SCID mouse at 2 uCi, iv after 5 hrs; details: in vivo; in short: as §1
# Kidney = assay: Biodistribution in kidney of PSMA expressing human PC3 PIP and PSMA deficient human PC3 flu cells xenografted SCID mouse at 2 uCi, iv after 30 mins; details: in vivo, 0.5 h
# [3] = Biodistribution in small intestine of PSMA expressing human PC3 PIP and PSMA deficient human PC3 flu cells xenografted SCID mouse at 2 uCi, iv after 30 mins; details: in vivo, 0.5 h; in short: as §1
# [4] = Biodistribution in large intestine of PSMA expressing human PC3 PIP and PSMA deficient human PC3 flu cells xenografted SCID mouse at 2 uCi, iv after 30 mins; details: in vivo, 0.5 h; in short: as §1
# [5] = Biodistribution in PC3 PIP tumor of PSMA expressing human PC3 PIP and PSMA deficient human PC3 flu cells xenografted SCID mouse at 2 uCi, iv after 30 mins; details: in vivo, 0.5 h; in short: as §1
# Blood = assay: Biodistribution in blood of PSMA expressing human PC3 PIP and PSMA deficient human PC3 flu cells xenografted SCID mouse at 2 uCi, iv after 60 mins; details: in vivo, 1 h
# Urinary bladder [6] = assay: Biodistribution in bladder of PSMA expressing human PC3 PIP and PSMA deficient human PC3 flu cells xenografted SCID mouse at 2 uCi, iv after 60 mins; details: in vivo, 1 h
# Liver [7] = assay: Biodistribution in liver of PSMA expressing human PC3 PIP and PSMA deficient human PC3 flu cells xenografted SCID mouse at 2 uCi, iv after 2 hrs; details: in vivo
# Stomach = assay: Biodistribution in stomach of PSMA expressing human PC3 PIP and PSMA deficient human PC3 flu cells xenografted SCID mouse at 2 uCi, iv after 2 hrs; details: in vivo
# Lung = assay: Biodistribution in lung of PSMA expressing human PC3 PIP and PSMA deficient human PC3 flu cells xenografted SCID mouse at 2 uCi, iv after 5 hrs; details: in vivo
# Liver [8] = assay: Biodistribution in liver of PSMA expressing human PC3 PIP and PSMA deficient human PC3 flu cells xenografted SCID mouse at 2 uCi, iv after 5 hrs; details: in vivo
# Pancreas = assay: Biodistribution in pancreas of PSMA expressing human PC3 PIP and PSMA deficient human PC3 flu cells xenografted SCID mouse at 2 uCi, iv after 5 hrs; details: in vivo
# Muscle tissue = assay: Biodistribution in muscle of PSMA expressing human PC3 PIP and PSMA deficient human PC3 flu cells xenografted SCID mouse at 2 uCi, iv after 5 hrs; details: in vivo
# [9] = Biodistribution in large intestine of PSMA expressing human PC3 PIP and PSMA deficient human PC3 flu cells xenografted SCID mouse at 2 uCi, iv after 5 hrs; details: in vivo; in short: as §1
# Urinary bladder [10] = assay: Biodistribution in bladder of PSMA expressing human PC3 PIP and PSMA deficient human PC3 flu cells xenografted SCID mouse at 2 uCi, iv after 5 hrs; details: in vivo
# [11] = Ratio of drug level in tumor to spleen of human PSMA expressing PC3 PIP and PSMA deficient human PC3 flu cells xenografted SCID mouse at 2 uCi, iv after 30 mins; details: in vivo, 0.5 h
# In short: (§2)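 Male SCID mice carried subcutaneous xenografts: PSMA+ PC-3 PIP behind the left shoulder and PSMA− PC-3 flu behind the right, 1–5 × 10^6 cells in HBSS. Mice were used at 3–5 mm tumor diameter. 2 μCi was given by tail vein, and 4 mice per time point were killed by cervical dislocation. %ID/g came from a standard dilution of the dose, decay-corrected. Ratio is PIP tumor %ID/g to organ %ID/g.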
# [12] = Ratio of drug level in tumor to large intestine of human PSMA expressing PC3 PIP and PSMA deficient human PC3 flu cells xenografted SCID mouse at 2 uCi, iv after 30 mins; details: in vivo, 0.5 h; in short: as §1
# [13] = Ratio of drug level in tumor to heart of human PSMA expressing PC3 PIP and PSMA deficient human PC3 flu cells xenografted SCID mouse at 2 uCi, iv after 60 mins; details: in vivo, 1 h; in short: as §1
# [14] = Ratio of drug level in tumor to stomach of human PSMA expressing PC3 PIP and PSMA deficient human PC3 flu cells xenografted SCID mouse at 2 uCi, iv after 60 mins; details: in vivo, 1 h; in short: as §2
# [15] = Ratio of drug level in tumor to spleen of human PSMA expressing PC3 PIP and PSMA deficient human PC3 flu cells xenografted SCID mouse at 2 uCi, iv after 60 mins; details: in vivo, 1 h; in short: as §2
# [16] = Ratio of drug level in tumor to large intestine of human PSMA expressing PC3 PIP and PSMA deficient human PC3 flu cells xenografted SCID mouse at 2 uCi, iv after 60 mins; details: in vivo, 1 h; in short: as §1
# [17] = Ratio of drug level in tumor to pancreas of human PSMA expressing PC3 PIP and PSMA deficient human PC3 flu cells xenografted SCID mouse at 2 uCi, iv after 2 hrs; details: in vivo; in short: as §1
# [18] = Ratio of drug level in tumor to small intestine of human PSMA expressing PC3 PIP and PSMA deficient human PC3 flu cells xenografted SCID mouse at 2 uCi, iv after 2 hrs; details: in vivo; in short: as §2
# [19] = Ratio of drug level in tumor to bladder of human PSMA expressing PC3 PIP and PSMA deficient human PC3 flu cells xenografted SCID mouse at 2 uCi, iv after 2 hrs; details: in vivo; in short: as §1
# [20] = Ratio of drug level in tumor to blood of human PSMA expressing PC3 PIP and PSMA deficient human PC3 flu cells xenografted SCID mouse at 2 uCi, iv after 30 mins
# In short: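 Male SCID mice carried subcutaneous xenografts of PSMA+ PC-3 PIP cells behind the left shoulder and PSMA− PC-3 flu cells behind the right (1–5 × 10^6 cells in HBSS), used at a tumour diameter of 3–5 mm. Each mouse received 2 μCi of radioiodinated tracer via the tail vein. Tissues were harvested at each time point for %ID/g against a standard dilution of the dose, decay-corrected. Ratios are PIP tumour:organ.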
# [21] = Ratio of drug level in tumor to heart of human PSMA expressing PC3 PIP and PSMA deficient human PC3 flu cells xenografted SCID mouse at 2 uCi, iv after 5 hrs; details: in vivo; in short: as §1
# [22] = Ratio of drug level in tumor to small intestine of human PSMA expressing PC3 PIP and PSMA deficient human PC3 flu cells xenografted SCID mouse at 2 uCi, iv after 5 hrs; details: in vivo; in short: as §2
# [23] = Ratio of drug level in tumor to large intestine of human PSMA expressing PC3 PIP and PSMA deficient human PC3 flu cells xenografted SCID mouse at 2 uCi, iv after 5 hrs; details: in vivo; in short: as §1
structure (smiles),measurement,setting,value
O=C(O)CC[C@H](NC(=O)N[C@@H](CCCCNC(=O)c1ccc([18F])cc1)C(=O)O)C(=O)O,Ratio,[1],11
same,Ratio,[2],35
same,Drug uptake,Kidney,72 % ID/g
same,Drug uptake,[3],1.7 % ID/g
same,Drug uptake,[4],1.2 % ID/g
same,Drug uptake,[5],8.6 % ID/g
same,Drug uptake,Blood,0.7 % ID/g
same,Drug uptake,Urinary bladder [6],17 % ID/g
same,Drug uptake,Liver [7],11.7 % ID/g
same,Drug uptake,Stomach,0.3 % ID/g
same,Drug uptake,Lung,0.1 % ID/g
same,Drug uptake,Liver [8],1 % ID/g
same,Drug uptake,Pancreas,0.05 % ID/g
same,Drug uptake,Muscle tissue,0.1 % ID/g
same,Drug uptake,[9],0.6 % ID/g
same,Drug uptake,Urinary bladder [10],5.2 % ID/g
same,Ratio,[11],0.7
same,Ratio,[12],7
same,Ratio,[13],35
same,Ratio,[14],26
same,Ratio,[15],1
same,Ratio,[16],13
same,Ratio,[17],25
same,Ratio,[18],12
same,Ratio,[19],0.3
same,Kp at 0.5 h,[20],3
same,Ratio,[21],117
same,Ratio,[22],35
same,Ratio,[23],6
